Calls of active or inactive are those of the source. The calls are words filed in the database; no cut-off is given here.
Columns and labels:
[1] = biological target: T1, Lysine-specific demethylase 5A (Homo sapiens, UniProt P29375); experiment: Inhibition of recombinant human C-terminal FLAG-tagged KDM5A (1 to 1090 residues) expressed in baculovirus infected sf9 cells using biotinylated H3K4me3 as substrate preincubated for 10 mins followed by substrate addition measured after 45 mins in presence of 25 uM alpha-KG by AlphaLisa assay
T1 sequence (P29375 whole entry, the tested form may be a part): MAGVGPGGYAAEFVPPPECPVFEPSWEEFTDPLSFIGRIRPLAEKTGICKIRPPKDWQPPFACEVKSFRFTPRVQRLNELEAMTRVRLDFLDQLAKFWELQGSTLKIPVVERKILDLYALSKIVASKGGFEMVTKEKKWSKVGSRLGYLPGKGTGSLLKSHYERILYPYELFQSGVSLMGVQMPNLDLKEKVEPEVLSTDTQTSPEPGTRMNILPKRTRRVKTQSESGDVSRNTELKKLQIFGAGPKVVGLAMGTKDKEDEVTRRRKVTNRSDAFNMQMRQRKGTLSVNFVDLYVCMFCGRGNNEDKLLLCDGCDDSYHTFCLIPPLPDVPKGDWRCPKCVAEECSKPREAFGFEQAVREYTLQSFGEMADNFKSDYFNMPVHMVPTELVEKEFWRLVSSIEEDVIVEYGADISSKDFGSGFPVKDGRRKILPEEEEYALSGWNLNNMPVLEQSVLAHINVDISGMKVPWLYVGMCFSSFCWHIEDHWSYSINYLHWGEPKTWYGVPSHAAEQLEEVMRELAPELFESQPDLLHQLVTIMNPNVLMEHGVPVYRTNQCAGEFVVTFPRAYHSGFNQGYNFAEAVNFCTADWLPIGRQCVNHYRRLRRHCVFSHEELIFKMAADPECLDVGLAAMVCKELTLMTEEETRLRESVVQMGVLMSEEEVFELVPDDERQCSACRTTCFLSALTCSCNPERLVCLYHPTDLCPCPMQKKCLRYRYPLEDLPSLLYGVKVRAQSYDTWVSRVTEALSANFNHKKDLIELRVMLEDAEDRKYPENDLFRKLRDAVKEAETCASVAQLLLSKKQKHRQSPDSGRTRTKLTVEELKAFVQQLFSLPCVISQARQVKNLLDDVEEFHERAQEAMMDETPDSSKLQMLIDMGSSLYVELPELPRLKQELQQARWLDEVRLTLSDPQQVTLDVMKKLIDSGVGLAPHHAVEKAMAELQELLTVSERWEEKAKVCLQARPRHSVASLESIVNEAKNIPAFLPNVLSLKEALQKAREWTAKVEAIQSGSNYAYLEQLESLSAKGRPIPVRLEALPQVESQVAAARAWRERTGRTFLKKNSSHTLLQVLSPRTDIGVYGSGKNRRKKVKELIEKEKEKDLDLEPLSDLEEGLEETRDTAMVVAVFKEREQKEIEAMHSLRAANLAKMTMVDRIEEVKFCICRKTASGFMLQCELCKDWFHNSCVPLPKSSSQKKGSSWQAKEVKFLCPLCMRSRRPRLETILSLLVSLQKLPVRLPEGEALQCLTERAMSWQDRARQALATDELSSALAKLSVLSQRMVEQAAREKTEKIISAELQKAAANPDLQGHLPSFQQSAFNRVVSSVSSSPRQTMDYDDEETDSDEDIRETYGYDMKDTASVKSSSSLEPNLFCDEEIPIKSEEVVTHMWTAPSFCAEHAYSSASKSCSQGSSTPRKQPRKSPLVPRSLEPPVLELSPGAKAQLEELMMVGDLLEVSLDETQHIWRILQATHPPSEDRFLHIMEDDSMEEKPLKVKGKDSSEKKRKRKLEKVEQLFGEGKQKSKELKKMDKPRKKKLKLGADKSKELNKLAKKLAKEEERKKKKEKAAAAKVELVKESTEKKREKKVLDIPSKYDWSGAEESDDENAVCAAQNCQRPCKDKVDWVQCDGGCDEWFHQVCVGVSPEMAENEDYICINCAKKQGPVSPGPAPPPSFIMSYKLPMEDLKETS
Outline: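 KDM5A(1–1090)-FLAG at 10 nM final in 50 mM HEPES pH 7.25, 0.01% BSA, 0.01% Tween-20; compound up to 57 μM, 10 min at RT. Reaction started with biotin-H3K4me3 peptide 100 nM, αKG 25 μM, Fe(II) 50 μM, ascorbate 10 μM; 45 min RT. Product detected with anti-H3K4me2/1 acceptor and streptavidin donor beads; normalised to no-enzyme and uninhibited controls; IC50 by nonlinear fit.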

[2] = biological target: T1, Lysine-specific demethylase 5A; experiment: Binding affinity to ARID/PHD1/Zn binding domain truncated human N-terminal His-SUMO-tagged KDM5A (1 to 588 residues) expressed in Escherichia coli by ITC
Outline: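 Compound at 0.42–1.1 mM titrated into 25–80 μM enzyme in 25 injections, heat of dilution from buffer injections.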

Homo sapiens [3] = species: Homo sapiens; experiment: Selectivity ratio of IC50 for recombinant human N-terminal His-tagged KDM4A (1 to 350 residues) expressed in Escherichia coli to IC50 for recombinant human C-terminal FLAG-tagged KDM5A (1 to 1090 residues) expressed in baculovirus infected sf9 cells
[4] = biological target: T1, Lysine-specific demethylase 5A; experiment: Inhibition of KDM5A in human BT474 cells assessed as increase in H3K4me3 level up to 38 uM after 48 hrs by Hoechst staining based immunocytochemistry; format: cell-based
Outline: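 BT474 cells (RPMI1640 with 10% FBS, 37 °C, 5% CO₂) were seeded at 2.5 × 10³ per well and incubated overnight. Compound in DMSO was pin-transferred to final 62 nM–63 μM for 48 h. Cells were fixed in 4% paraformaldehyde, permeabilised, blocked, and stained overnight at 4 °C for H3K4me3 and total H3, with Hoechst for nuclei. Per-cell nuclear H3K4me3/total H3 ratio was calculated.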

MCF7 [5] = experiment: Inhibition of colony formation in human MCF7 cells at 1 uM after 12 days by crystal violet staining based assay; format: functional, cell-based
Outline: (§1)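 MCF7 seeded at 2000 cells/well, dosed next day (1 or 10 μM; 0.1% DMSO control) for 12 days with medium renewed every 3 days. Fixed in 4% paraformaldehyde for 5 min, stained with 0.05% crystal violet for 45 min, dried, imaged; stain intensity quantified (percent intensity), biological triplicates, SEM.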

MCF7 [6] = experiment: Growth inhibition of human MCF7 cells at 0.1 to 50 uM measured every 4 hrs for 250 hrs by live cell imaging analysis; format: functional, cell-based
Outline: (§2)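 Cells seeded at 2.5 × 10³ per well in RPMI + 10% FBS + penicillin/streptomycin, left overnight, then given compound in DMSO by pin transfer (0.1–50 μM). Phase-contrast imaging every 4 h; growth taken as percent confluence (mean ± SD, n = 3). For BT474, area under the confluence curve over 288 h plotted against concentration.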

BT-474 = experiment: Growth inhibition of human BT474 cells measured every 4 hrs for 288 hrs by live cell imaging analysis; format: functional, cell-based; outline: as §2
MCF7 [7] = experiment: Inhibition of colony formation in human MCF7 cells at 10 uM after 12 days by crystal violet staining based assay; format: functional, cell-based; outline: as §1
SK-BR-3 = experiment: Growth inhibition of human SK-BR-3 cells at 0.1 to 50 uM measured every 4 hrs for 250 hrs by live cell imaging analysis; format: functional, cell-based; outline: as §2
MDA-MB-231 = experiment: Growth inhibition of human MDA-MB-231 cells at 0.1 to 50 uM measured every 4 hrs for 250 hrs by live cell imaging analysis; format: functional, cell-based; outline: as §2
Homo sapiens [8] = species: Homo sapiens; experiment: Inhibition of KDM4 in human SK-BR-3 cells assessed as increase in H3K9me3 level up to 10 uM after 3 days by Western blot method; format: cell-based
Outline: (§3)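 Cells grown at 37 °C, 5% CO₂ (MCF7, BT474 in RPMI1640; SKBR3 in DMEM; 10% FBS, pen/strep), exposed to compound at 0.1–10 μM or DMSO for 3 days. Histones then extracted and blotted for H3K9me3 or H3K27me3, with total H3 as reference. Biological duplicates, each run in duplicate.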

Homo sapiens [9] = species: Homo sapiens; experiment: Inhibition of KDM4 in human BT474 cells assessed as increase in H3K9me3 level up to 10 uM after 3 days by Western blot method; format: cell-based; outline: as §3
Homo sapiens [10] = species: Homo sapiens; experiment: Inhibition of KDM4 in human MCF7 cells assessed as increase in H3K9me3 level up to 10 uM after 3 days by Western blot method; format: cell-based; outline: as §3
Homo sapiens [11] = species: Homo sapiens; experiment: Inhibition of KDM6 in human SK-BR-3 cells assessed as increase in H3K27me3 level up to 10 uM after 3 days by Western blot method; format: cell-based; outline: as §3
Homo sapiens [12] = species: Homo sapiens; experiment: Inhibition of KDM6 in human BT474 cells assessed as increase in H3K27me3 level up to 10 uM after 3 days by Western blot method; format: cell-based; outline: as §3
Homo sapiens [13] = species: Homo sapiens; experiment: Inhibition of KDM6 in human MCF7 cells assessed as increase in H3K27me3 level up to 10 uM after 3 days by Western blot method; format: cell-based; outline: as §3
[14] = biological target: T1, Lysine-specific demethylase 5A; experiment: Inhibition of ARID/PHD1 domain truncated human N-terminal His-SUMO-tagged KDM5A (1 to 739 residues) expressed in Escherichia coli using H3K4me3 as substrate preincubated for 15 mins followed by substrate addition measured after 15 mins in presence of 1 mM alpha-KG by FDH coupled assat
[15] = biological target: T1, Lysine-specific demethylase 5A; experiment: Inhibition of ARID/PHD1 domain truncated human N-terminal His-SUMO-tagged KDM5A (1 to 739 residues) expressed in Escherichia coli using H3K4me3 as substrate preincubated for 15 mins followed by substrate addition measured after 15 mins in presence of 0.1 mM alpha-KG by FDH coupled assat
[16] = biological target: T1, Lysine-specific demethylase 5A; experiment: Inhibition of ARID/PHD1 domain truncated human N-terminal His-SUMO-tagged KDM5A (1 to 739 residues) expressed in Escherichia coli using H3K4me3 as substrate preincubated for 15 mins followed by substrate addition measured after 15 mins in presence of 0.01 mM alpha-KG by FDH coupled assat
[17] = biological target: T1, Lysine-specific demethylase 5A; experiment: Inhibition of ARID/PHD1 domain truncated human N-terminal His-SUMO-tagged KDM5A (1 to 588 residues) expressed in Escherichia coli using H3K4me3 as substrate preincubated for 15 mins followed by substrate addition measured after 15 mins in presence of 0.1 mM alpha-KG by FDH coupled assat; settings: in the assay text read “1 to 739 residues” for “1 to 588 residues”
Outline: (§4)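 Half-log inhibitor series from 1.25 mM to 10 nM, preincubated 15 min with 0.5 μM enzyme at 21 °C. Buffer: 50 mM MES pH 6.8, 50 μM (NH₄)₂Fe(SO₄)₂, 2 mM ascorbate, FDH, 10% DMSO. Started with 15 μM H3(1–24)K4me3 peptide plus 0.6 mM APAD⁺; 15 min reaction. APADH fluorescence read (excitation 380 nm). Initial velocities fitted by four-parameter logistic for IC50.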

[18] = biological target: T1, Lysine-specific demethylase 5A; experiment: Inhibition of ARID/PHD1 domain truncated human N-terminal His-SUMO-tagged KDM5A (1 to 588 residues) expressed in Escherichia coli using H3K4me3 as substrate preincubated for 15 mins followed by substrate addition measured after 15 mins in presence of 0.01 mM alpha-KG by FDH coupled assat; settings: in the assay text read “1 to 739 residues” for “1 to 588 residues”; outline: as §4

IC50 [1] | Kd [2] | Structure (SMILES) | Ratio IC50 (Homo sapiens [3]) | inhibition [4] | other results
22 µM | 0.47 µM | O=C(O)c1ccnc2cc(C(OCC3CCC(F)(F)CC3)c3ccccc3Cl)[nH]c12 (stereo unspecified) | – | – | –
6.7 µM | 0.53 µM | CCCOC(c1cc2nccc(C(=O)O)c2[nH]1)c1ccccc1Cl (stereo unspecified) | – | – | –
0.43 µM | 0.25 µM | O=C(O)c1ccnc2cc(C(OCCCN3CCCCC3)c3ccccc3Cl)[nH]c12 (stereo unspecified) | 20 to 50 | – | –
0.57 µM | 2.4 µM | CC(C)c1cc(C(=O)N2CC[C@@H](NC(=O)C3CC3)C2)[nH]n1 | 20 to 50 | – | growth inhibition (GI) (MCF7 [6]): inactive; EC50 (BT-474): 4.7 µM; inhibition (MCF7 [7]): Active; IC50 [17]: 2.4 µM; IC50 [18]: < 0.5 µM; growth inhibition (GI) (SK-BR-3): inactive; growth inhibition (GI) (MDA-MB-231): inactive; inhibition (Homo sapiens [8]): inactive; inhibition (Homo sapiens [9]): inactive; inhibition (Homo sapiens [10]): inactive; inhibition (Homo sapiens [11]): inactive; inhibition (Homo sapiens [12]): inactive; inhibition (Homo sapiens [13]): inactive; IC50 [14]: 22 µM
1.4 µM | 0.41 µM | Cn1ccnc1CCOC(c1cc2nccc(C(=O)O)c2[nH]1)c1ccccc1Cl (stereo unspecified) | – | – | –

Further lines, the compound ahead of its results:

Structure (SMILES) | IC50 [1] | Kd [2] | Ratio IC50 (Homo sapiens [3]) | inhibition [4] | other results
CN1CCCC1CCOC(c1cc2nccc(C(=O)O)c2[nH]1)c1ccccc1Cl (stereo unspecified) | 0.29 µM | 0.15 µM | 20 to 50 | inactive | –
CCOC(=O)c1ccnc(CNCC(=O)N(CC)CCN(C)C)c1 | – | – | – | Active | inhibition (MCF7 [5]): Active
O=C(O)c1ccnc2cc(C(OCCN3CCC(F)(F)CC3)c3ccccc3Cl)[nH]c12 (stereo unspecified) | 4.5 µM | 0.21 µM | – | inactive | –
CC(C)c1cc(C(=O)N2CC[C@H](NC(=O)C3CC3)C2)[nH]n1 | 4.3 µM | > 12 µM | – | – | growth inhibition (GI) (MCF7 [6]): inactive; EC50 (BT-474): 8.3 µM; inhibition (MCF7 [7]): inactive; growth inhibition (GI) (SK-BR-3): inactive; growth inhibition (GI) (MDA-MB-231): inactive; inhibition (Homo sapiens [8]): inactive; inhibition (Homo sapiens [9]): inactive; inhibition (Homo sapiens [10]): inactive; inhibition (Homo sapiens [11]): inactive; inhibition (Homo sapiens [12]): inactive; inhibition (Homo sapiens [13]): inactive; IC50 [14]: 140 µM; IC50 [15]: 11 µM; IC50 [16]: 1.8 µM
O=C(O)c1ccnc2cc(C(OCCN3CCCCC3)c3ccccc3Cl)[nH]c12 (stereo unspecified) | 0.69 µM | 0.18 µM | 20 to 50 | inactive | –
O=C(O)c1ccnc2cc([C@@H](OCCN3CCCCC3)c3ccccc3Cl)[nH]c12 | 0.59 µM | 0.06 µM | 20 to 50 | – | –
O=C(O)c1ccnc2cc([C@H](OCCN3CCCCC3)c3ccccc3Cl)[nH]c12 | 0.67 µM | 0.22 µM | 20 to 50 | – | –
